Source: PMC4655421 (ACS Chemical Biology, 2015)
Where “and” joins values, the source holds several entries; their conditions need not be identical. Identical values can stand only once.

Columns and labels:
Rho-MatB [1] = molecular target: T1, Rho-MatB (Rhodopseudomonas palustris, UniProt Q6ND88, C106A/K488A/Q457C/R286C); experiment: Fluorescence titration of nucleotides to Rho-MatB; type: binding
T1 sequence (Q6ND88 1-503 C106A/R286C/Q457C/K488A): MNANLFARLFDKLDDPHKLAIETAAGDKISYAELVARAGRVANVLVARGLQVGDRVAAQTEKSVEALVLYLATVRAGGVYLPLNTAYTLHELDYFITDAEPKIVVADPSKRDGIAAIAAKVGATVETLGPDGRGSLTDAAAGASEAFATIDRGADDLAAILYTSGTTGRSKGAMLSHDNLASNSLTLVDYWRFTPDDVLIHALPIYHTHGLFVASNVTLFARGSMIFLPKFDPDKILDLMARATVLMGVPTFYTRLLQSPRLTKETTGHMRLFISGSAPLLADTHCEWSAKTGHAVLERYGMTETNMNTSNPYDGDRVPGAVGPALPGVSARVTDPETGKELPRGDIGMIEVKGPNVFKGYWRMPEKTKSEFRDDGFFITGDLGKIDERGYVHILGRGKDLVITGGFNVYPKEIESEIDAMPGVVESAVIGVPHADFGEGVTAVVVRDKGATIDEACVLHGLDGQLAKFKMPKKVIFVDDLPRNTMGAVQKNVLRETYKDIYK

Rho-MatB [2] = molecular target: T1, Rho-MatB; experiment: ATP titration of Rho-MatB in the presence of other nucleotides; type: binding; details: for fluorescence ratio of ATP titration: 1 μM Rho-MatB titrated with ATP in presence of 100 μM of the named nucleotide
Procedure, shortened: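 ATP was titrated into 1 μM labelled sensor, alone or with 100 μM ADP, dATP, ATPγS or AMP-PNP. Buffer was Hepes pH 7.0 / NaCl / MgCl2 / BSA, with excitation at 553 nm and emission at 571 nm. Dilution-corrected data were fitted to a quadratic binding equation to give the apparent Kd for ATP and the fluorescence ratio.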

Rho-MatB [3] = molecular target: T1, Rho-MatB; experiment: Fluorescence of Rho-MatB with various ligands; type: binding; details: in words
pyruvate kinase = pyruvate kinase (Oryctolagus cuniculus, UniProt P11974); experiment: Steady-state ATP production by pyruvate kinase monitored by Rho-MatB; type: biochemical, rabbit
Sequence of pyruvate kinase (P11974 whole entry): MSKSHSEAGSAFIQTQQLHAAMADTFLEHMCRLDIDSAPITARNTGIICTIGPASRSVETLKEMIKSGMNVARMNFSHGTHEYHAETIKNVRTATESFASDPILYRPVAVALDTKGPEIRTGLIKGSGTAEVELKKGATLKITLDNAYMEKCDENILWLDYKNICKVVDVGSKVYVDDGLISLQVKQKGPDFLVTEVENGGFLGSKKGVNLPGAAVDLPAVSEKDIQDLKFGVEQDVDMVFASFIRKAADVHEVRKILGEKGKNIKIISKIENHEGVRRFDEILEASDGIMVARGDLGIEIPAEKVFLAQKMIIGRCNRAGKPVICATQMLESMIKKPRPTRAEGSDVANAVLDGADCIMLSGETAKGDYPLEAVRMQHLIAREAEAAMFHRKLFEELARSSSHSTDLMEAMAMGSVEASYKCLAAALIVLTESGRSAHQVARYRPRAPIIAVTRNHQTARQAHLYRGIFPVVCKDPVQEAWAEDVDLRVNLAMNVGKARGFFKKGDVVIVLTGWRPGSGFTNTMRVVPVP

Rho-MatB [4] = molecular target: T1, Rho-MatB; experiment: Stopped-flow association and dissociation kinetics of Rho-MatB and ATP; type: binding; details: 25 °C
Procedure, shortened: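 Stopped-flow fluorescence at 25 °C in Hepes pH 7.0, NaCl, MgCl2, BSA buffer. In one format, a range of sensor concentrations in 10-fold excess over ATP gave single-exponential traces, with at least three traces averaged at 1.3 and 2.5 μM. In the other, 0.25 μM sensor was mixed with excess ATP, giving biphasic traces. kobs (fast phase) was plotted against the excess reactant; linear-regression slope gave association and intercept gave dissociation.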

RpMatB K488A = details: read-out: Kd for ATP; unlabeled RpMatB K488A; cited from earlier work
ATeam = ATeam biosensor; cited from earlier work
[5] = 0.25 μM Rho-MatB, ATP in large excess
[6] = Rho-MatB in 10-fold excess over ATP

In the case of `Nc1ncnc2c1ncn2[C@@H]1O[C@H](CO[P@](=O)(O)O[P@](=O)(O)O[P@@](=O)(O)S)[C@@H](O)[C@H]1O` [ATPγS, adenosine 5′-(γ-thio)triphosphate], the Kd (Rho-MatB [1]) is reported as 16.2 ± 0.8 µM, the “fluorescence ratio of ATP titration” value (Rho-MatB [2]) is reported as 1.9 and the “increase of apparent Kd for ATP” value (Rho-MatB [2]; fixed concentration of the named nucleotide) is reported as roughly 5 fold.

For `O=C(O)CC(=O)O` [malonate], the “effect on the MgATP-induced fluorescence increase” value (Rho-MatB [3]) was “did not inhibit” and the “effect on the fluorescence of Rho-MatB” value (Rho-MatB [3]) was “no effect”.

For `Nc1ncnc2c1ncn2[C@H]1C[C@H](O)[C@@H](COP(=O)(O)OP(=O)(O)OP(=O)(O)O)O1` [dATP], the “fluorescence ratio of ATP titration” value (Rho-MatB [2]) was 2.3.

With `Nc1nc2c(ncn2[C@@H]2O[C@H](COP(=O)(O)OP(=O)(O)OP(=O)(O)O)[C@@H](O)[C@H]2O)c(=O)[nH]1` [GTP] the “effect on the fluorescence of Rho-MatB” value (Rho-MatB [3]) was “did not significantly affect the fluorescence”.

With `Nc1nc2c(ncn2[C@@H]2O[C@H](COP(=O)(O)OP(=O)(O)O)[C@@H](O)[C@H]2O)c(=O)[nH]1` [GDP] the “effect on the fluorescence of Rho-MatB” value (Rho-MatB [3]) was “did not significantly affect the fluorescence”.

In the case of `Nc1ncnc2c1ncn2[C@@H]1O[C@H](COP(=O)(O)OP(=O)(O)NP(=O)(O)O)[C@@H](O)[C@H]1O` [AMP-PNP, adenosine 5′-(β,γ-imido)triphosphate], the “fluorescence ratio of ATP titration” value (Rho-MatB [2]) is reported as 2.4.

For `Nc1ncnc2c1ncn2[C@@H]1O[C@H](COP(=O)(O)O)[C@@H](O)[C@H]1O` [AMP], the “effect on the fluorescence of Rho-MatB” value (Rho-MatB [3]) was “did not significantly affect the fluorescence”.

With `C=C(OP(=O)(O)O)C(=O)O` [phosphoenolpyruvate] the average specific activity (pyruvate kinase) was 0.76 μM s^–1 U^–1 mL and 0.76 ± 0.02 μM s^–1 U^–1 mL and the “average Vmax” value (pyruvate kinase; n = 5) was 0.0190 ± 0.0004 μM s^–1.

With `CC(C)(COP(=O)(O)OP(=O)(O)OC[C@H]1O[C@@H](n2cnc3c(N)ncnc32)[C@H](O)[C@@H]1OP(=O)(O)O)[C@@H](O)C(=O)NCCC(=O)NCCS` [coenzyme A] the “effect on the MgATP-induced fluorescence increase” value (Rho-MatB [3]) was “did not inhibit” and the “effect on the fluorescence of Rho-MatB” value (Rho-MatB [3]) was “no effect”.

For `Nc1ncnc2c1ncn2[C@@H]1O[C@H](COP(=O)(O)OP(=O)(O)O)[C@@H](O)[C@H]1O` [ADP], the “fluorescence ratio of ATP titration” value (Rho-MatB [2]) was 3.0.

With `Nc1ncnc2c1ncn2[C@@H]1O[C@H](COP(=O)(O)OP(=O)(O)OP(=O)(O)O)[C@@H](O)[C@H]1O` [ATP] the “higher affinity for ATP than ADP” value (Rho-MatB [1]; Rho-MatB) was 67 fold, the “increase in fluorescence intensity on ATP binding” value (Rho-MatB [1]; excitation 553 nm, emission 575 nm, 1 μM Rho-MatB) was 3.7 fold and the “association rate constant (fast phase)” value (Rho-MatB [4]; [5]) was 1.83 ± 0.02 μM^–1 s^–1 and 1.8 μM^–1 s^–1. For the same compound, the “intercept (dissociation rate constant, fast phase)” value (Rho-MatB [4]; [5]) was 8.15 ± 0.17 s^–1 and 8.2 s^–1, the association rate constant (Rho-MatB [4]; [6]) was 0.72 μM^–1 s^–1 and the “intercept (dissociation rate constant)” value (Rho-MatB [4]; [6]) was 8.0 s^–1 and 7.95 ± 0.18 s^–1. The Kd (RpMatB K488A) was 0.31 µM and the “higher affinity for ATP than ADP” value (ATeam) was 30 fold.
